According to ChEMBL document CHEMBL3769308, “Melanin-Concentrating Hormone Receptor 1 Antagonists Lacking an Aliphatic Amine: Synthesis and Structure-Activity Relationships of Novel 1-(Imidazo[1,2-a]pyridin-6-yl)pyridin-2(1H)-one Derivatives” (J Med Chem, 2016):
Each block holds one compound with its values, some of them ahead of it.

Key:
[1] = molecular target: T1, Melanin-concentrating hormone receptor 1 (Homo sapiens, UniProt Q99705); test: Displacement of [125I]-MCH (4 to19 residues) from human MCHR1 expressed in CHO cell membranes after 1 hr by liquid scintillation counting analysis
T1 sequence (Q99705 whole entry, the tested form may be a part): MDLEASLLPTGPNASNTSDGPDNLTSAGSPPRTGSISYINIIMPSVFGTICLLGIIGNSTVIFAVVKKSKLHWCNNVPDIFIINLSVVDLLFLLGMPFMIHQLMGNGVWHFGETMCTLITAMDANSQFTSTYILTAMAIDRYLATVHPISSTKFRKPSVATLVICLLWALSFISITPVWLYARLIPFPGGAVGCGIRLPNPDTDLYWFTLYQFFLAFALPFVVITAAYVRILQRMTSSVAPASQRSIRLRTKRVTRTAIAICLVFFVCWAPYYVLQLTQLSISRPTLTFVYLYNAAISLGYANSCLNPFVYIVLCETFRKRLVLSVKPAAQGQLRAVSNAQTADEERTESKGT
Outline: (§1)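 Membranes from MCHR1-expressing CHO cells, homogenized in NaHCO3/EDTA with protease inhibitors, 100000g pellet held at 2 mg/mL protein in 20 mM Tris-HCl pH 7.5, 5 mM EDTA, protease inhibitors.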

[2] = molecular target: Melanin-concentrating hormone receptor 1 (Rattus norvegicus, UniProt P97639); test: Displacement of [125I]-MCH (4 to 19 residues) from rat MCHR1 expressed in CHO cell membranes after 1 hr by liquid scintillation counting analysis; outline: as §1
Chain of Melanin-concentrating hormone receptor 1 (Rattus norvegicus, UniProt P97639) (P97639 whole entry, the tested form may be a part): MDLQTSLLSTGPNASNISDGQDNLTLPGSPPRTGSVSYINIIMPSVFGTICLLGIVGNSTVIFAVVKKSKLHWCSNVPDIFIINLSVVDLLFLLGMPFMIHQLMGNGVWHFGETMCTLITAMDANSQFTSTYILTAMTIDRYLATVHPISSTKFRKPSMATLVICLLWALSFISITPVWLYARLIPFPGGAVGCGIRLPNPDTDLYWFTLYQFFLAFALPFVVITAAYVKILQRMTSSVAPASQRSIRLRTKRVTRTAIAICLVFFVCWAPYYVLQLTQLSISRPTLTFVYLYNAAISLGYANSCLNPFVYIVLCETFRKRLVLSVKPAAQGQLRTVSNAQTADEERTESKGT

[3] = Lipophilicity, log D of the compound at pH 7.4; type: physicochemical; conditions: buffer
Outline: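 Chromatographic HPLC method with UV detection, estimating octanol/buffer partition at pH 7.4.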

[4] = molecular target: T1, Melanin-concentrating hormone receptor 1; type: functional, cell-based, CHO
[5] = Plasma concentration in diet-induced obese F344/jcl rat at 10 mg/kg, po administered on day 1 measured 24 hrs post dose; type: ADME, organism-based
Outline: (§2)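 From the DIO F344 rat 2-day feeding study (oral, 0.5% methylcellulose): plasma and brain concentrations taken 24 h after the day-1 dose; brain/plasma ratio from these.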

Plasma [6] = test: Free plasma concentration in diet-induced obese F344/jcl rat at 3 mg/kg, po administered on day 1 measured 24 hrs post dose; type: ADME, organism-based; conditions: in vivo
Outline: (§3)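 Plasma level 24 h after day-1 oral dose in DIO F344 rats multiplied by the free fraction measured in DIO rat plasma to give free concentration.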

Plasma [7] = test: Free plasma concentration in diet-induced obese F344/jcl rat at 10 mg/kg administered after 24 hrs in day 1; type: ADME, organism-based; conditions: in vivo; outline: as §3
[8] = Oral bioavailability in Sprague-Dawley rat at 1 mg/kg, administered through cassette dosing by LC/MS/MS analysis; type: ADME, organism-based; conditions: in vivo
[9] = Total clearance in Sprague-Dawley rat at 0.1 mg/kg, iv administered through cassette dosing by LC/MS/MS analysis; type: ADME, organism-based; conditions: in vivo
Outline: (§4)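 Nonfasted male SD rats (8 weeks old, n = 3) given 0.1 mg/kg iv by cassette dosing; plasma deproteinized with acetonitrile, centrifuged, and supernatant concentrations measured by LC/MS/MS.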

[10] = Volume of distribution at steady state in Sprague-Dawley rat at 0.1 mg/kg, iv by LC/MS/MS analysis; type: ADME, organism-based; conditions: in vivo, read-out: Vdss; outline: as §4
[11] = Cmax in Sprague-Dawley rat at 1 mg/kg, po administered through cassette dosing by LC/MS/MS analysis; type: ADME, organism-based; parameters: dose 1 mg/kg, route oral; conditions: in vivo
[12] = Tmax in Sprague-Dawley rat at 1 mg/kg, po administered through cassette dosing by LC/MS/MS analysis; type: ADME, organism-based; conditions: in vivo
[13] = AUC (0 to 8 hrs) in Sprague-Dawley rat at 1 mg/kg, po administered through cassette dosing by LC/MS/MS analysis; type: ADME, organism-based; parameters: time < 8 hr, dose 1 mg/kg, route oral; conditions: in vivo
[14] = Unbound fraction in po dosed diet-induced obese F344/jcl rat plasma; type: ADME, organism-based
[15] = Plasma concentration in diet-induced obese F344/jcl rat at 3 mg/kg, po administered on day 1 measured 24 hrs post dose; type: ADME, organism-based; outline: as §2
[16] = Drug uptake in diet-induced obese F344/jcl rat brain at 3 mg/kg, po administered on day 1 measured 24 hrs post dose; type: ADME, organism-based; conditions: read-out: Drug uptake; outline: as §2
[17] = Drug uptake in diet-induced obese F344/jcl rat brain at 10 mg/kg, po administered on day 1 measured 24 hrs post dose; type: ADME, organism-based; outline: as §2
[18] = Ratio of drug level in brain to plasma in diet-induced obese F344/jcl rat at 3 mg/kg, po administered on day 1 measured 24 hrs post dose; type: ADME, organism-based; conditions: read-out: BPR; outline: as §2
[19] = Ratio of drug level in brain to plasma in diet-induced obese F344/jcl rat at 10 mg/kg, po administered on day 1 measured 24 hrs post dose; type: ADME, organism-based; conditions: read-out: BPR; outline: as §2
Rattus norvegicus [20] = test: Antiobesity activity in diet-induced obese F344/jcl rat assessed as reduction in body weight at 3 mg/kg, po qd administered through repeated dosing for 2 weeks measured during 2 weeks of dosing relative to vehicle-treated control; type: functional; parameters: scale not given: the % may be the effect or the level left
Outline: (§5)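 Male DIO F344/Jcl rats (45 weeks old, high-fat diet), habituated and grouped as for feeding study; once-daily oral dosing in 0.5% methylcellulose at 2 mL/kg for 2 weeks, 1–3 h before dark onset after weighing, n = 6. Body weight change as percent of initial weight, compared with vehicle.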

Rattus norvegicus [21] = test: Antiobesity activity in diet-induced obese F344/jcl rat assessed as reduction in body weight at 10 mg/kg, po qd administered through repeated dosing for 2 weeks measured during 2 weeks of dosing relative to vehicle-treated control; type: functional; parameters: scale not given: the % may be the effect or the level left; outline: as §5
Mus musculus [22] = test: Anorectic activity in po dosed high fat diet fed wild type mouse assessed as reduction of food intake administered for 3 days measured during 3 days of dosing; type: functional, organism-based
Outline: (§6)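 Male MCHR1-deficient and wild-type littermate mice (45 weeks old) on high-fat diet D12451 from 5 weeks, singly housed, acclimated with 0.5 mL tap water dosing, grouped by day −3 to −1 intake and day −1 weight. Oral vehicle (0.5% methylcellulose) or suspension at 10 mL/kg for 3 days, n = 5–6; cumulative 3-day intake; Williams test.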

HepG2 = test: Induction of phospholipidosis in human HepG2 cells at 0.6 to 20 uM after 24 hrs by NBD-PE-based fluorometric analysis; type: cell-based; conditions: hepg2, 24 h
Outline: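 HepG2 cells in DMEM with 5% FBS, precultured 24 h, then exposed 24 h at 37 °C to 60 μM NBD-PE medium plus compound medium (0.6 or 20 μM, added 1:1); amiodarone 10 μM final as reference. NBD-PE uptake fluorescence (ex 485/em 538), blank subtracted, expressed relative to amiodarone; maximum value taken.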

Mus musculus [23] = test: Effect on food intake in MCHR-deficient high fat diet fed mouse at 10 to 30 mg/kg, po administered for 3 days measured during 3 days of dosing; type: ADME, organism-based; conditions: in vivo, 72 h; outline: as §6
Rattus norvegicus [24] = species on record: Rattus norvegicus; test: animal or person; conditions: F344/jcl, po, 48 h, read-out: INH
Rattus norvegicus [25] = species on record: Rattus norvegicus; test: animal or person; conditions: F344/jcl, po, 336 h, read-out: INH
Rattus norvegicus [26] = species on record: Rattus norvegicus; test: animal or person; conditions: F344/jcl, po, 48 h, read-out: INH; remark: listed apart in the source
Rattus norvegicus [27] = species on record: Rattus norvegicus; test: animal or person; conditions: F344/jcl, po, 336 h, read-out: INH; remark: listed apart in the source

Compound: Cc1c(C2CC2)nc2ccc(-n3ccc(OCc4ccc(F)cc4)cc3=O)cn12
IC50 [1]: 47 nM | IC50 [2]: 28 nM

Compound: CC(=O)c1nc2ccc(-n3ccc(OCc4ccc(F)cc4)cc3=O)cn2c1C
IC50 [1]: > 1000 nM | IC50 [2]: > 1000 nM

Compound: Cc1c(C2CC2)nc2ccc(-n3ccc(OCc4ccc(C(F)(F)F)cc4)cc3=O)cn12
IC50 [1]: 72 nM | IC50 [2]: 82 nM

Compound: Cc1c(C2CC2)nc2ccc(-n3ccc(OCc4cccs4)cc3=O)cn12
IC50 [1]: 95 nM | IC50 [2]: 130 nM

Compound: Cc1c(C(=O)C2CC2)nc2ccc(-n3ccc(OCc4ccc(F)cc4)cc3=O)cn12
IC50 [1]: > 1000 nM | IC50 [2]: > 1000 nM

Compound: Cc1c(C2CC2)cc2ccc(NC(=O)COc3ccc(OC(F)(F)F)cc3)cn12
IC50 [1]: > 1000 nM | IC50 [2]: > 1000 nM

Compound: Cc1c(C2CC2)nc2ccc(-n3ccc(OCc4cccnc4)cc3=O)cn12
IC50 [1]: > 1000 nM | IC50 [2]: > 1000 nM

Compound: Cc1c(C2CC2)nc2ccc(-n3ccc(OCc4ccccn4)cc3=O)cn12
IC50 [1]: 240 nM | IC50 [2]: 150 nM

Compound: Cc1nc2ccc(-n3ccc(OCc4ccccc4)cc3=O)cn2c1C
IC50 [1]: 78 nM | IC50 [2]: 80 nM

Compound: Cc1c(C2CC2)nc2ccc(-n3ccc4c(c3=O)CCC(c3ccc(Cl)cc3)O4)cn12 (configuration not stated)
IC50 [1]: 94 nM | IC50 [2]: 62 nM

Compound: Cc1c(CO)nc2ccc(-n3ccc(OCc4ccc(F)cc4)cc3=O)cn12
IC50 [1]: > 1000 nM | IC50 [2]: > 1000 nM

Compound: Cc1c(C2CC2)nc2ccc(-n3ncc(OCc4ccc(Cl)cc4)cc3=O)cn12
IC50 [1]: 92 nM | IC50 [2]: 110 nM | logD [3]: 3.7

Compound: Cc1c(C2CC2)nc2ccc(-n3cccc(Oc4ccc(OC(F)(F)F)cc4)c3=O)cn12
IC50 [1]: 270 nM | IC50 [2]: 240 nM

Compounds with a lower IC50 [1], results first:

IC50 [1]: 42 nM | IC50 [2]: 28 nM
Compound: Cc1c(C2CC2)nc2ccc(-n3ccc(OCc4ccccc4)cc3=O)cn12

IC50 [1]: 37 nM | IC50 [2]: 30 nM | logD [3]: 2.8 | IC50 [4]: 140 nM
Compound: Cc1c(C2CC2)nc2ccc(-n3ccc(OCc4ccc(Cl)cc4)nc3=O)cn12

concentration at 24 h [5]: 1350 ng/mL | Cp(f) (Plasma [6]): 17.2 nM | Cp(f) (Plasma [7]): 66.5 nM | bioavailability [8]: 58% | IC50 [1]: 26 nM | IC50 [2]: 20 nM | logD [3]: 3.2 | IC50 [4]: 23 nM | clearance [9]: 5.2 mL/min/kg | Vd [10]: 1.05 L/kg | Cmax [11]: 313 ng/mL | Tmax [12]: 2 h | AUC(0-t) at 8 h [13]: 1880 ng·h/mL | fraction unbound [14]: 0.02 | concentration at 24 h [15]: 351 ng/mL | concentration at 24 h [16]: 218 ng/g | concentration at 24 h [17]: 841 ng/g | Kp at 24 h [18]: 0.61 | Kp at 24 h [19]: 0.62
Compound: Cc1c(C2CC2)nc2ccc(-n3ccc(OCc4ccc(Cl)cc4)cc3=O)cn12
Activity (Rattus norvegicus [20]): 3.7% | Activity (Rattus norvegicus [21]): 8.6% | Activity (Mus musculus [22]): Dose-dependent effect | Activity (HepG2): Non-toxic | Activity (Mus musculus [23]): Non-toxic | inhibition in vivo at 3 mg/kg (Rattus norvegicus [24]): 15% | inhibition in vivo at 10 mg/kg (Rattus norvegicus [25]): 36.2% | inhibition in vivo at 10 mg/kg (Rattus norvegicus [26]): 29.6% | inhibition in vivo at 3 mg/kg (Rattus norvegicus [27]): 15.4%

IC50 [1]: 25 nM | IC50 [2]: 54 nM
Compound: Cc1c(C2CC2)nc2ccc(-n3ccc(OCc4ccsc4)cc3=O)cn12

IC50 [1]: 17 nM | IC50 [2]: 15 nM
Compound: Cc1c(C2CC2)nc2ccc(-n3ccc(OCc4csc(C(F)(F)F)c4)cc3=O)cn12

IC50 [1]: 3 nM | IC50 [2]: 6.3 nM
Compound: Cc1c(C2CC2)nc2ccc(NC(=O)COc3ccc(OC(F)(F)F)cc3)cn12
